Shown are actives, neighbours in structure and some others; about 1.8% of the full set was active somewhere.
CHRM5 agonist: agonists of human muscarinic M5 receptor (CHRM5) | P08912 | CHO-K1 hM5 cells, Fluo-8 calcium fluorescence; 0% DMSO wells, 100% maximal acetylcholine response | activation, % at 3 µM | actives 0.19% (n = 360,000) | AID 624037;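 active means activation above the run's mean over test compounds plus 3 SD, cut at about 23% in these data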;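 further: signal is peak over basal fluorescence ratio across the kinetic read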
CHRM4 agonist: CHRM4 agonism in calcium assay. CHO-K1 hM4/Gqi5, Fluo-8 calcium fluorescence; vehicle 0%, full acetylcholine response 100%. activation, % at 3 µM. AID 624127. actives 0.14% (n = 360,000). P08173;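 active means activation above the run mean over all test wells plus 3 SD, cut at about 32% in these data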;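 further: peak over basal fluorescence ratio per well then scaled between controls; 0% = DMSO wells and 100% = acetylcholine at EC100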
Target sequence (P08173 whole entry, looked up): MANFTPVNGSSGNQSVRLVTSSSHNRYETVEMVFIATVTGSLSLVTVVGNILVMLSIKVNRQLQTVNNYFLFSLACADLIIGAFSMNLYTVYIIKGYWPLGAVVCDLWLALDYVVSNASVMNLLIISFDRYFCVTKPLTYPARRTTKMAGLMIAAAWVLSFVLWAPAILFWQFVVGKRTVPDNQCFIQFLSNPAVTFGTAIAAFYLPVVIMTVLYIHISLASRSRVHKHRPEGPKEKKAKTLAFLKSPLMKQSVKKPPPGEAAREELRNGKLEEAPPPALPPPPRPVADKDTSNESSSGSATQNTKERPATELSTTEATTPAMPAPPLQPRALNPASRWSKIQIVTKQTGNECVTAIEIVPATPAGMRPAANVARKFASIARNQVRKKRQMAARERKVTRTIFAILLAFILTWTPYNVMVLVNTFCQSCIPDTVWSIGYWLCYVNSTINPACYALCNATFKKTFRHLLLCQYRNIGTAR
M4 PAM: potentiates acetylcholine response at human M4 receptor. P08173. CHO-K1 hM4/Gqi5, Fluo-8 calcium fluorescence, ACh EC20; 0% = ACh EC20, 100% = maximal ACh. activation, % at 3 µM. actives 0.4% (n = 360,000);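 active means activation above its plate's cutoff, the mean activation of sample wells plus 3 SD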
M4 antag: blocks acetylcholine activation of human M4 receptor; P08173; CHO-hM4 cells, ACh EC80, Fluo-8 calcium fluorescence; inhibition, % at 3 µM; actives 0.73% (n = 360,000);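 active means inhibition above its plate's cutoff, the mean inhibition of sample wells plus 3 SD, cut at about 27% in these data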;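 further: 0% = acetylcholine EC80 with DMSO and 100% = DMSO without agonist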
CHRM5 PAM: positive allosteric modulators of human muscarinic M5 receptor. P08912. CHO-K1 hM5, Fluo-8 calcium, ACh EC20 PAM; 0% = ACh EC20, 100% = ACh EC100. activation, % at 3 µM. actives 0.3% (n = 360,000). AID 624038;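 active means activation above the run cutoff, the mean activation of all test compounds plus 3 SD, cut at about 18% in these data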
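System: CHO-K1 cell line with stable human muscarinic M5 receptor expression | Also added: EC20 acetylcholine as agonist stimulus | Compound: One concentration, 3 µM final (nominal) | Timing: Fluo-8 loading 80 min at 37 °C plus 30 min room temperature | Measured by: Fluo-8 calcium dye fluorescence, kinetic read | Read-out basis: % activation, ACh-normalized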
M5 antag: antagonists of human muscarinic M5 receptor (CHRM5) | inhibition, % at 3 µM | P08912 | CHO-hM5 cells, Fluo-8 calcium fluorescence, ACh EC80 | AID 624040 | actives 0.59% (n = 360,000);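 active means inhibition above a per-plate cutoff, the mean of that plate's test compounds plus 3 SD, cut at about 27% in these data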;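 further: 0% = acetylcholine EC80 with DMSO and 100% = DMSO without agonist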
Starred values were filed as active, the others as inactive.

SMILES	CHRM5 agonist	CHRM4 agonist	M4 PAM	M4 antag	CHRM5 PAM	M5 antag
COc1ccc(OCCSc2nc3nc(C)cc(C)n3n2)cc1	4	0	0	5	1	1
COCCNC(=O)CN(C(=O)c1ccc(N2CCCC2)nc1)c1ccc(F)c(Cl)c1	7	0	6	-7	22*	-10
CC(C)Cc1nnc(NC(=O)C2CCCN(C(=O)c3ccc(Cl)cc3)C2)s1 (stereo not drawn)	3	1	7	-8	7	-3
O=C(Nc1nccs1)c1sc2cc(Cl)ccc2c1Cl	1	1	25*	-12	23*	-3
COc1cccc(C(=O)NCC2CCCN(C(=O)Cc3cccc(C)c3)C2)c1OC (stereo not drawn)	0	5	1	-4	-2	-3
S=C(NCc1ccco1)Nc1ccc(Cl)c(Cl)c1	4	16	-15	9	-14	25
O=C1CCCC2=C1C(c1cccc(O)c1)C1=C(N2)c2ccccc2C1=O (stereo not drawn)	5	0	-8	-3	18*	-10
CC(C)Oc1ccc(/C(O)=C2/C(=O)C(=O)N(Cc3cccnc3)C2c2ccco2)cc1 (stereo not drawn)	3	1	19*	5	13	-2
OCCN(CC#CC(O)(c1ccccc1)c1cccc(F)c1)CCO (stereo not drawn)	-16	0	-8	-14	4	-1
O=C(NC1CCSc2ccccc21)c1cccc(OC(F)F)c1 (stereo not drawn)	-6	2	1	-9	0	-3
Cc1cc(C)c(Nc2ncnc(N)n2)c(C)c1	-3	-2	-74	100*	4	5
CCOC(=O)c1[nH]cnc1C(=O)N1CCN(C(=O)OC(C)(C)C)CC1	-3	1	24*	-9	9	-10
CC(O)CN(C)CC/C=C1/c2ccccc2CSc2ccccc21 (stereo not drawn)	-8	1	-14	19	-22	25
CC(=O)N1c2ccccc2Sc2ccccc21	-19	-1	-10	10	-9	17
NS(=O)(=O)c1ccc(CCNCc2cc(Br)ccc2OCc2ccccc2F)cc1	0	30	-16	28*	-20	28*
CCC(=O)Nc1cccc(-c2ccc(N3CCC(C)CC3)nn2)c1	-2	1	8	-8	20*	-20
O=C(Nc1ccon1)c1ccc(OC2CCCC2)cc1	0	1	-11	38*	-9	10
Cc1onc(-c2ccccc2)c1C(=O)NCc1ccc(Cl)cc1	-8	3	4	-26	1	-8
CN1CCN(Cc2cccc(Oc3ccc(Cl)cc3)c2)CC1	-6	6	-17	14	-16	35*
Cc1ccc2nc(-c3ccc(NC(=S)NC(=O)CC(C)C)cc3)sc2c1	0	0	10	-1	-1	-6
COc1ccc(-c2c[n+](CC(=O)c3cccs3)c3n2CCC3)cc1	-6	0	-2	-4	2	13
CC(=O)c1ccc(N2CCN(CC(O)COC(c3ccccc3)c3ccccc3)CC2)cc1 (stereo not drawn)	-8	6	-22	40*	-15	17
Cc1ccc(OC(=O)CCS(=O)(=O)c2ccc(C)cc2)cc1	-3	1	18*	-1	16	-6
CCN(CC)c1ccc(/C=C2/C(=O)c3ccc(C(=O)O)cc3C2=O)cc1	33*	20	-12	33*	-17	18
O=C(NCC(Cl)c1ccc2ccccc2c1)c1c(F)cccc1F (stereo not drawn)	6	10	-12	6	-9	11
SMILES	CHRM5 agonist	CHRM4 agonist	M4 PAM	M4 antag	CHRM5 PAM	M5 antag
Cc1nc(C)c(-c2ccc(SCC(=O)Nc3ccc(C)c(Cl)c3)nn2)s1	-2	4	0	9	-1	1
CC(=O)Nc1ccc(C(=O)Nc2cc(C)on2)cc1	-2	-1	-13	28*	-2	0
Cc1nc2ccccc2n1CC(=O)c1ccccc1	5	2	-2	-1	13	-1
CCN(CC)S(=O)(=O)c1ccc(NC(=O)CCNC(=O)c2ccccc2)cc1	-1	1	-1	4	-2	15
Cc1ccc(C(O)(CCN2CCCCC2)c2ccccc2)cc1 (stereo not drawn)	-8	2	-17	93*	-21	96*
O=C(CSc1nnc(NC(=O)c2ccco2)s1)Nc1ccccc1F	-8	2	25*	-2	2	-6
COc1ccc(CC(N)c2csc(Nc3nc(C)cnc3C)n2)cc1 (stereo not drawn)	1	11	7	-10	-1	6
CC(Oc1ccc(Br)cc1)C(=O)Nc1ccc(S(=O)(=O)N(C)C2CCN(C)CC2)cc1 (stereo not drawn)	62*	96*	-11	31*	-14	26
O=C(c1ccc2c(c1)OCCO2)N1CCCCC1	1	1	27*	0	3	-2
CCN(CC)CCNC(=O)C12CC3CC(CC(C3)C1)C2	-7	0	-13	42*	-4	-3
Cc1ccc2cc(NC(=O)c3ccc(C(C)(C)C)cc3)ccc2n1	-3	21	11	20	0	27*
COc1cccc(N2CCN(CC(=O)Nc3ccc(-n4cnnn4)cc3)CC2)c1	2	1	6	0	1	2
CCN(CC)c1nc2c(c(=O)n(C)c(=O)n2C)n1CCCc1ccccc1	2	2	-2	-9	-1	9
CC(=O)OCCN(C)c1cc(SC(C)C)c2nonc2c1[N+](=O)[O-]	0	2	-3	-3	-3	10
CCCCNC(=O)c1cc(-c2ccccc2)sc1N	7	2	18	-8	21*	-15
CCOc1ccc(CNC(=O)c2cccc(NC(=O)C3=C(C)OCCS3)c2)cc1	4	12	-8	0	-13	30*
Cc1ccc2nc(NC(=O)C3CCN(S(=O)(=O)c4cc([N+](=O)[O-])ccc4Cl)CC3)sc2c1	-2	8	-9	26	-13	30*
COc1ccc(OC)c(CN2C(=O)c3ccccc3C2c2nnnn2C2CCCC2)c1 (stereo not drawn)	-2	-1	4	-16	-6	-3
COC(=O)CNC(=O)CSc1ccccn1	2	1	-2	1	4	3
CC(C)(O)C#Cc1ccc(CN2CCN(C3CCCCC3)C(CCO)C2)cc1 (stereo not drawn)	-8	1	-10	16	-2	2

Screening results as filed in PubChem BioAssay.
